# Experimental data taken from ChEMBL document CHEMBL1140965, “New 1-indanone thiosemicarbazone derivatives active against BVDV” (Eur J Med Chem, 2008).
# pEC50: −log10 of the molar value.
# Experiments:
# [1] = Cytotoxicity against MDBK cells after 3 days by MTS/PMS assay; assay type: cell-based, Bos taurus; conditions: cattle
# How it was run: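 MDBK cells seeded at 1 × 10^4 per well in MEM-FBS; serial compound dilutions added 24 h later (DMSO stocks 1 mg/mL). Cells proliferated 3 days at 37 °C. MTS/PMS was then added for 3 h at 37 °C and absorbance read at 490 nm. Viability is the percentage of untreated-cell absorbance. CC50 = 50% inhibition of proliferation, logarithmic interpolation from dose-response curves.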
# [2] = test system: Bovine viral diarrhea virus 1; assay: Antiviral activity against bovine viral diarrhoea virus type-1 NADL in MDBK cells assessed as inhibition of virus-induced cytopathic effect; assay type: functional, organism-based; conditions: Bovine viral diarrhea virus isolates and strains
# How it was run: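 MDBK cells seeded at 1 × 10^4 per well in MEM-FBS, 24 h at 37 °C, 5% CO2; medium replaced with serial compound dilutions (DMSO stocks 1 mg/mL), then BVDV inoculum giving >80% CPE by 3 days at 37 °C. Uninfected and virus-only controls on each plate. Read-out is MTS/PMS in MEM-DHS, absorbance 490 nm. EC50 = 50% protection against CPE, logarithmic interpolation from dose-response curves.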
# [3] = Selectivity index, ratio of CC50 for MDBK cells to EC50 for bovine viral diarrhoea virus type-1 NADL; assay type: toxicity, cell-based; conditions: cattle, read-out: Ratio CC50/EC50
# How it was run: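 Ratio of CC50 to EC50. CC50 comes from a 3-day MTS/PMS proliferation assay on MDBK cells. EC50 comes from protection of MDBK cells against NADL-strain cytopathic effect after 3 days, read by MTS/PMS at 490 nm. Both values were derived by logarithmic interpolation from dose-response curves.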
# [4] = test system: Vesicular stomatitis virus; assay: Antiviral activity against Vesicular stomatitis virus type-1 Indiana; assay type: functional, organism-based
# [5] = test system: Human immunodeficiency virus 1; assay: Antiviral activity against HIV1; assay type: functional, organism-based
# [6] = test system: Human alphaherpesvirus 1; assay: Antiviral activity against HSV1 F; assay type: functional, organism-based; conditions: Human alphaherpesvirus 1, F
# [7] = test system: Poliovirus 1; assay: Antiviral activity against poliovirus type-1 Sabin; assay type: functional, organism-based; conditions: Enterovirus C
SMILES,CC50 at 72 h [1] [µM],pEC50 [2],selectivity ratio [3],pEC50 [4],pEC50 [5],pEC50 [6],pEC50 [7]
NC(=S)N/N=C1\CCc2ccccc21,156,4.74,8.6,,,,
Cc1cccc2c1CC/C2=N\NC(N)=S,165,5.09,20.3,,,,
Cc1ccc2c(c1)CC/C2=N\NC(N)=S,130,5.19,20.1,,,,
NC(=S)N/N=C1\CCc2cc(Cl)ccc21,> 27,5.06,> 3.07,,,,
COc1ccc2c(c1)CC/C2=N\NC(N)=S,149,4.73,7.93,,,,
Cc1cc2c(c(C)c1Cl)CC/C2=N\NC(N)=S,72.5,< 4.95,< 6.53,,,,
Cc1cc2c(c(C)c1Cl)/C(=N/NC(N)=S)CC2,80.7,5.13,10.9,,,,
COc1cccc2c1CC/C2=N\NC(N)=S,822,3.62,3.39,,,,
COc1ccc2c(c1)/C(=N/NC(N)=S)CC2,106,4.59,4.09,,,,
COc1ccc2c(c1OC)CC/C2=N\NC(N)=S,141,4.94,12.2,,,,
NC(=S)N/N=C1\CCc2cc(Br)ccc21,> 15,5.74,> 8.29,,,,
Cc1cc(C)c2c(c1)CC/C2=N\NC(N)=S,51.7,,,,,,
Cc1cc(C)c2c(c1Br)CC/C2=N\NC(N)=S,139,5.05,15.5,,,,
COc1cc2c(cc1OC)/C(=N/NC(N)=S)CC2,140,5.76,80.3,< 4.12,< 4.42,< 4.19,4.19
NC(=O)c1ncn([C@@H]2O[C@H](CO)[C@@H](O)[C@H]2O)n1 [RIBAVIRIN],54,5.34,,,,,
